Measured values reported in ChEMBL document CHEMBL1127694, “N-(acyloxyalkyl)pyridinium salts as soluble prodrugs of a potent platelet activating factor antagonist” (J Med Chem, 1994).

Assays:
[1] = The rate of hydrolytic cleavage in plasma was assessed by incubating compounds (30 uM) at 37 degrees Celsius with human plasma adjusted to pH 7; format: ADME
Summary of the method: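 Human plasma brought to pH 7 with K2PO4 (50 mM final), compounds at 30 μM, 37 °C. Timed aliquots quenched with 2 volumes acidified acetonitrile and centrifuged. Supernatant quantified by reverse-phase HPLC at 250 nm. t1/2 from single-exponential decay fit, t1/2 = ln(2)/k.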

[2] = Half-life values were derived from the decay rate constant (k) by fitting the concentration and time values to the exponential decay function at pH 7; format: ADME
Summary of the method: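 Compounds at 20 μM in 25 mM K2PO4 buffer, pH 7, room temperature; aliquots taken over time and quantified by C18 reverse-phase HPLC (UV 250 nm, external calibration). t1/2 = ln(2)/k, with k from fitting concentration vs time to C = C0e^(-kt).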

[3] = species: Oryctolagus cuniculus; assay: Inhibitory activity was determined in PAF-induced serotonin release from rabbit platelets; format: functional
[4] = tested on: Rattus norvegicus; assay: In vivo potency for inhibition of PAF-induced cutaneous vascular permeability in rat by intravenous administration; format: functional
[5] = tested on: Rattus norvegicus; assay: In vivo potency for complete inhibition of LPS-induced intestinal damage in rat by intravenous administration; format: functional
Summary of the method: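 Sprague–Dawley rats, 200–225 g. Compound or vehicle (25 mM sodium acetate, pH 4) given i.v. via tail vein, then LPS 25 mg/kg 30 min later. Rats killed 30 min after LPS; luminal rinse of a 15 cm intestinal segment from the duodenum assayed for hemoglobin by hemoglobinometer against standards.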

[6] = tested on: Rattus norvegicus; assay: In vivo potency for inhibition of LPS-induced hypotension in rat by intra arterial (i.a.) administration; format: functional
Summary of the method: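 Rats recovered ≥1 h after surgery; baseline arterial pressure normalized to 100 mmHg. Compound given intraarterially in DMSO/PEG 400/45% hydroxypropyl-β-cyclodextrin/0.9% saline (2.5:20:30:47.5) 15 min before an i.a. bolus of E. coli LPS 0111:B4, 25 mg/kg in PBS pH 7.4. Pressure read every 1 min. Percent inhibition from area under the pressure–time curve versus vehicle.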

SMILES | half-life at 30 µM [1] [h] | half-life [2] [h] | Kb [3] [nM] | ED50 [4] [mg/kg] | Dose [5] [mg/kg] | ED50 [6] [mg/kg]
CC(=O)OC[n+]1cccc([C@H]2SCc3c(C(=O)c4cn(C(=O)N(C)C)c5cc(-c6ccc(F)cc6)ccc45)ccn32)c1.[Cl-] | 0.0433 | 9 |  |  |  | 
COC(=O)OC[n+]1cccc([C@H]2SCc3c(C(=O)c4cn(C(=O)N(C)C)c5cc(-c6ccc(F)cc6)ccc45)ccn32)c1.[Cl-] | 0.0167 | 1.6 |  |  |  | 
Cc1oc(=O)oc1C[n+]1cccc([C@H]2SCc3c(C(=O)c4cn(C(=O)N(C)C)c5cc(-c6ccc(F)cc6)ccc45)ccn32)c1.[Cl-] | 0.0467 | 4.1 |  |  |  | 
CN(C)C(=O)n1cc(C(=O)c2ccn3c2CS[C@@H]3c2cccnc2)c2ccc(-c3ccc(F)cc3)cc21 |  |  | 1.1 | 0.006 | 0.1 | 0.01
CN(C)C(=O)n1cc(C(=O)c2ccn3c2CS[C@@H]3c2ccc[n+](COC(=O)C(C)(C)C)c2)c2ccc(-c3ccc(F)cc3)cc21.[Cl-] | 0.347 | 45.3 |  |  |  | 

More lines, main results first:

half-life at 30 µM [1] [h] | half-life [2] [h] | SMILES | Kb [3] [nM] | ED50 [4] [mg/kg] | Dose [5] [mg/kg] | ED50 [6] [mg/kg]
0.518 | 17.6 | CC(OC(=O)C(C)(C)C)[n+]1cccc([C@H]2SCc3c(C(=O)c4cn(C(=O)N(C)C)c5cc(-c6ccc(F)cc6)ccc45)ccn32)c1.[Cl-] (stereo not given in full) |  |  |  | 
2.67 | 128 | COC(=O)[C@@H]1CCCN1C(=O)OC[n+]1cccc([C@H]2SCc3c(C(=O)c4cn(C(=O)N(C)C)c5cc(-c6ccc(F)cc6)ccc45)ccn32)c1.[Cl-] |  |  |  | 
> 10 | > 167 | CN(C)C(=O)OC[n+]1cccc([C@H]2SCc3c(C(=O)c4cn(C(=O)N(C)C)c5cc(-c6ccc(F)cc6)ccc45)ccn32)c1.[Cl-] |  |  |  | 
0.0167 | 8.5 | CN(C)C(=O)n1cc(C(=O)c2ccn3c2CS[C@@H]3c2ccc[n+](COC(=O)c3ccccc3)c2)c2ccc(-c3ccc(F)cc3)cc21.[Cl-] |  |  |  | 
